Laboratory results: publication PMC8607274 (Translational Oncology, 2021)

Legend:
[1] = system: various cancer cell lines; conditions: cited from earlier work
A2780 cells [2] = assay: Real time PCR of mitochondrial OXPHOS genes; assay type: cell-based; conditions: 48 h
How it was run: (§1)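 Total RNA extracted from cells treated with various test-compound concentrations. 2 µg RNA reverse-transcribed to cDNA. qPCR run in triplicate with primers for ND2, CYTB and ATPase 6.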

A2780 cells [3] = assay: JC-1 mitochondrial membrane potential assay; assay type: cell-based; conditions: 10, 50, 75 nM; 48 h
How it was run: (§2)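 After 48 h test-compound treatment, cells were harvested and resuspended in staining buffer containing JC-1, 20 min in the dark at 37 °C, 5% CO2. Then resuspended in fresh buffer; 10,000 events acquired by flow cytometry. Valinomycin as positive control.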

[4] = Bioavailability study, plasma concentration by HPLC-UV; assay type: in vivo, Swiss albino mice
How it was run: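 Swiss albino mice, n = 2/group, single oral or i.p. dose: test compound 10 mg/kg b.wt, curcumin 20 mg/kg b.wt. Blood sampled at 5, 10, 15 min and 1, 3, 6, 12, 24 h. Plasma protein-precipitated with an equal volume of acetonitrile. HPLC-UV at 1 mL/min, room temperature, detection 312 nm (test compound) or 369 nm (curcumin). Calibration curve in mouse plasma, 1–100 µM. Mean per time point.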

A2780 cells [5] = assay: Spectrometric ROS measurement; assay type: cell-based
How it was run: (§3)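 Plate-reader ROS: 20,000 cells/well plated; after 24 h washed in PBS. Incubated 1 h in PBS with 10 µM H2DCFDA plus various test-compound concentrations, with or without 20 mM NAC. Fluorescence read at ex 485/em 535. 200 µM H2O2 as positive control.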

A2780 cells [6] = assay: Cell cycle analysis; assay type: cell-based; conditions: 48 h
How it was run: (§4)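 Cells seeded at 1 × 10^5/well, then treated next day with 10, 50 or 75 nM for 48 h. PI (4 µg/ml) added for 5 min at RT. 10,000 events acquired by flow cytometry.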

A2780 = assay: Cytotoxicity on ovarian cancer cells compared to curcumin; assay type: cell-based
MCF7 = assay: MTT assay of human breast cancer cell lines; assay type: cell-based; conditions: 48 hours
A2780 cells [7] = assay: Immunoblotting of apoptosis-related proteins; assay type: cell-based
How it was run: (§5)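 Treated and control cells lysed in RIPA buffer with protease inhibitors; protein measured by Bradford. 40 µg resolved by SDS-PAGE and transferred to PVDF. Bands probed with antibodies, detected by enhanced chemiluminescence and quantified by densitometry.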

PA1 cells [8] = assay: JC-1 mitochondrial membrane potential assay; assay type: cell-based; conditions: 10, 50, 75 nM; 48 h
How it was run: as §2

A2780 cells [9] = assay: Intracellular ROS, H2DCFDA flow cytometry; assay type: cell-based; conditions: 75 nM
How it was run: (§6)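 Intracellular ROS: 1 × 10^5 cells per 35 mm dish exposed to test compound for 10, 20 and 30 min. Harvested, washed in PBS, stained with H2DCFDA for 30 min and analysed by flow cytometry. H2O2-treated cells as positive control. ROS taken as the histogram shift in median fluorescence intensity versus vehicle control.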

[10] = Toxicity in experimental animals; assay type: in vivo, Swiss albino mice
PA1 cells [11] = assay: Immunoblotting of apoptosis-related proteins and MMP1; assay type: cell-based
How it was run: as §5

PA1 cells [12] = assay: Real time PCR of mitochondrial OXPHOS genes; assay type: cell-based; conditions: 48 h
How it was run: as §1

PA1 cells [13] = assay: Cell cycle analysis; assay type: cell-based; conditions: 48 h
How it was run: as §4

Solubility in 0.6 N HCl = assay type: physicochemical
PA-1 cells = assay: Cytotoxicity on ovarian cancer cells compared to curcumin; assay type: cell-based
PA1 cells [14] = assay: Intracellular ROS, H2DCFDA flow cytometry; assay type: cell-based
How it was run: as §6

EAC tumor tissue = assay: Histology; assay type: in vivo, Swiss albino mice; conditions: ST03 post-treatment
How it was run: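 Tumour and organs (kidney, liver, spleen) collected at study end and fixed; paraffin sections (10 µm) H&E-stained. PCNA IHC on 5 µm tumour sections: 3% H2O2 in PBS, antigen retrieval by boiling in 10 mM sodium citrate pH 6. Blocked with 5% goat serum/1% BSA for 30 min. Mouse anti-PCNA 1:100 (1 h RT or overnight 4 °C), biotinylated anti-mouse IgG 1:200, streptavidin-HRP 1:1000, DAB-H2O2.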

[15] = system: human breast cancer cell lines (MDA-MB-231, MDA-MB-468, MCF7); assay: MTT assay of human breast cancer cell lines; assay type: cell-based; conditions: 48 h, read-out: IC50 (cytotoxicity)
PA1 cells [16] = assay: Spectrometric ROS measurement; assay type: cell-based
How it was run: as §3

PA1 cells [17] = assay: Transwell migration assay; assay type: cell-based; conditions: 40 nM, 48 h treatment, 5 h migration
How it was run: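 PA1 cells pretreated with various test-compound concentrations for 48 h, then 1 × 10^5 seeded into 8 µm-pore inserts in serum-free medium, complete medium below, 5 h. Inserts washed in PBS and fixed in 70% ethanol; non-migrated inner cells removed with cotton. Cells stained with 0.2% crystal violet, imaged and quantified by image analysis.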

[18] = system: Ehrlich ascites carcinoma (EAC) solid tumor; assay: Chemopreventive effect in EAC solid tumor mice; assay type: in vivo, Swiss albino mice
How it was run: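 Subcutaneous EAC thigh tumour model (1 × 10^6 cells). The treated group got 15 alternate-day doses of test compound (10 mg/kg b.wt) before tumour injection, none at inoculation, then 15 further doses after tumour injection. Compared with untreated controls, n = 5/group. Tumour volume was measured from day 7 after tumour injection, with body weight and physiological parameters. Two independent experiments.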

[19] = system: Ehrlich ascites carcinoma (EAC) solid tumor; assay: Antitumor activity in EAC solid tumor mice; assay type: in vivo, Swiss albino mice
How it was run: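 EAC cells maintained by intraperitoneal passage in mice every 7 days. Day-7 ascites cells were diluted in PBS, and 1 × 10^6 cells were injected subcutaneously into the thigh. On day 7, caliper-measured tumours were allocated to groups of equal mean size, 5 animals/group, repeated three times (n = 15). Groups: untreated control or test compound 10 mg/kg b.wt i.p. every alternate day. Tumour size and body weight were recorded every alternate day; V = (ab2)/2.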

A2780 cells [20] = assay: Cell viability assay with ST03 and NAC; assay type: cell-based; conditions: 20 mM NAC, 20 nM ST03, 24 h
PA1 cells [21] = assay: Cell viability assay with ST03 and NAC; assay type: cell-based; conditions: 20 mM NAC, 20 nM ST03, 24 h
tumor = conditions: cited from earlier work
xenograft models = conditions: twice-daily, nude mice; cited from earlier work
[22] = Swiss albino, mouse, plasma, ip, 10 mg/kg
[23] = Swiss albino, mouse, plasma, po, 10 mg/kg
[24] = Swiss albino, mouse, plasma, ip, 20 mg/kg
[25] = Swiss albino, mouse, plasma, po, 20 mg/kg

SMILES: O=C1/C(=C/c2ccccc2)CN(C(=O)C(=O)N2C/C(=C\c3ccccc3)C(=O)/C(=C/c3ccccc3)C2)C/C1=C\c1ccccc1 [1,2-bis[(3E,5E)−3,5-dibenzylidene-4-oxo-1-piperidyl]ethane-1,2-dione, reference compound]
- cytotoxic potency compared with curcumin ([1]; multiple cancer cell lines in vitro): greater potency than the parent compound curcumin

SMILES: O=C1/C(=C/c2ccccc2Cl)CN(C(=O)C(=O)N2C/C(=C\c3ccccc3Cl)C(=O)/C(=C/c3ccccc3Cl)C2)C/C1=C\c1ccccc1Cl [ST03, 1,2-bis[(3E,5E)-3,5-bis[(2-chlorophenyl)methylene]-4-oxo-1-piperidyl]ethane-1,2-dione]
- transcription of mitochondrially encoded OXPHOS genes (ND2, CYB, Atpase6) (A2780 cells [2]): decrease in the transcription
- JC1 green population (mitochondrial damage) (A2780 cells [3]): increase in the green population
- Cmax [4, 22]: 98.4 µM
- Tmax [4, 22]: 8 h
- Cmax [4, 23]: 55.2 µM
- Tmax [4, 23]: 2 h
- half-life [4, 23]: 3 h
- presence in plasma until ([4]; intraperitoneal): > 12 h
- presence in plasma until ([4]; oral): > 12 h
- bioavailability compared to curcumin ([4]; oral, ST03 10 mg/kg, curcumin 20 mg/kg): ~14 fold
- detectable in plasma ([4]; route not given): up to 12 h
- time to peak ROS levels (A2780 cells [5]; 20 mM ST03 as printed, 20 nM): 1 h
- cells accumulated at the sub G0/G1 stage (A2780 cells [6]; 50 nM): ~60%
- cell cycle arrest (A2780 cells [6]; 10, 50, 75 nM): no notable cell cycle arrest
- cytotoxicity relative to curcumin (A2780): 100 fold
- IC50 rank among breast cancer cell lines (MCF7): least IC50
- p53 expression (A2780 cells [7]): upregulation
- Bax expression (A2780 cells [7]; 40 nM): increase
- Bcl2 expression (A2780 cells [7]; 40 nM): significant decrease
- Cytochrome C (A2780 cells [7]; increasing concentrations): increase
- JC1 green population (mitochondrial damage) (PA1 cells [8]): increase in the green population
- time at which the histogram shifted (ROS production) (A2780 cells [9]): 30 min
- histopathology of kidney, liver and spleen (H&E) ([10]; ST03 post-treatment): no pathological changes
- RBC count ([10]; end of study): No significant change
- WBC count vs control group ([10]; end of study): increase in the number of WBCs
- body weight ([10]; pre- and post-treatment animals, 10 mg/kg b.wt): no notable weight reduction
- ALT level ([10]; serum, end of study): No significant change
- AST level ([10]; serum, end of study): No significant change
- urea level ([10]; serum, end of study): No significant change
- p53 expression (PA1 cells [11]): upregulation
- Bax expression (PA1 cells [11]; 40 nM): increase
- Bcl2 expression (PA1 cells [11]; 40 nM): significant decrease
- MMP1 expression (PA1 cells [11]; 40 nM): significant decrease
- Cytochrome C (PA1 cells [11]; increasing concentrations): increase
- transcription of mitochondrially encoded OXPHOS genes (ND2, CYB, Atpase6) (PA1 cells [12]): decrease in the transcription
- cells accumulated at the sub G0/G1 stage (PA1 cells [13]; 50 nM): ~70%
- cell cycle arrest (PA1 cells [13]; 10, 50, 75 nM): no notable cell cycle arrest
- solubility (Solubility in 0.6 N HCl): completely soluble
- cytotoxicity on PA-1 compared with A2780 (PA-1 cells): better cytotoxicity on PA-1 cells
- cytotoxicity relative to curcumin (PA-1 cells): 100 fold
- potency relative to curcumin [1]: ~100 fold
- selectivity of toxicity, cancer cells vs normal cells [1]: selectively induces toxicity in cancer cells compared to normal cells
- time at which ROS production was induced (PA1 cells [14]; 40 nM): 10 min
- time at which ROS production was induced (PA1 cells [14]; 50 nM): ≤ 10 min
- proliferating cells (PCNA staining) in tumor (EAC tumor tissue): reduction in proliferating cells
- tumor cells in H&E stained tumor vs control tissue (EAC tumor tissue): significant reduction of tumor cells
- Bcl2 in tumor extract (EAC tumor tissue; western blot): up-regulation
- IC50 [15]: 166 to 301 nM
- time to peak ROS levels (PA1 cells [16]; 20 mM ST03 as printed, 20 nM): 1 h
- reduction in migration (PA1 cells [17]): 60%
- pre and post-treatment compared with post-treatment alone ([18]; 10 mg/kg b.wt): better results than post-treatment alone
- tumor growth vs controls ([18]; pre-treatment with 15 alternate doses of 10 mg/kg b.wt, then post-treatment): significant reduction in tumor growth
- spleen size vs untreated animals ([19]; 10 mg/kg b.wt i.p.): reduction in spleen size
- tumor growth vs untreated control ([19]; 10 mg/kg b.wt i.p. every alternate day from day 7, 25 days): significant reduction in tumor growth
- dosage sufficient to inhibit tumor growth without adverse systemic toxicity ([19]; 15 doses, tumor allograft): 10 mg/kg

SMILES: CC(=O)N[C@@H](CS)C(=O)O [NAC, N-acetylcysteine, reference compound]
- effect of NAC on ST03 induced ROS (A2780 cells [5]; 20 mM NAC with ST03): blocked ST03 induced increase in ROS
- cell death with ST03 in presence of NAC (A2780 cells [20]): decrease in cell death
- cell death with ST03 in presence of NAC (PA1 cells [21]): decrease in cell death
- effect of NAC on ST03 induced ROS (PA1 cells [16]; 20 mM NAC with ST03): blocked ST03 induced increase in ROS

SMILES: COc1cc(/C=C/C(=O)CC(=O)/C=C/c2ccc(O)c(OC)c2)ccc1O [curcumin, reference compound]
- Cmax [4, 24]: 2.7 µM
- Tmax [4, 24]: 3 h
- Cmax [4, 25]: 13.7 µM
- Tmax [4, 25]: 0.25 h
- dosage with antitumor activity in vivo (tumor): 800 mg/kg of body weight
- potency range [1]: ~10000 nM
- effective dosage in xenograft models (xenograft models): 50 mg/kg b.wt
